In PMC3702663 (Journal of chemical information and modeling, 2013):
Read-outs that look alike come from different tables or passages of the source.

Tests used:
MOP receptor [1] = target: T1, MOP receptor (Homo sapiens, UniProt P35372); experiment: Competitive inhibition of 3H-diprenorphine binding at the MOP receptor; settings: 3H-diprenorphine 0.3 nM
DOP receptor [2] = target: T2, DOP receptor (Homo sapiens, UniProt P41143); experiment: Competitive inhibition of 3H-diprenorphine binding at the DOP receptor; settings: 3H-diprenorphine 0.3 nM
hKOP receptor [3] = target: T3, hKOP receptor (Homo sapiens, UniProt P41145); experiment: BRET-based arrestin3 recruitment assay, hKOP-RLuc8 with arrestin3-mVenus; type: cell-based; settings: Potency for arrestin3 recruitment at hKOP receptor, 5 min after ligand
Summary of the method: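 HEK293T cells transfected with polyethylenimine (1:3) using 0.2 µg hKOP receptor with C-terminal RLuc8, 15 µg human arrestin3-mVenus and 4.8 µg empty vector (20 µg total), grown in DMEM/10% FBS. Assayed 48 h post-transfection: cells resuspended in PBS, ~200,000/well, 5 µM coelenterazine H, then ligand 5 min later.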

DOP receptor [4] = target: T2, DOP receptor; experiment: BRET-based G protein; type: cell-based
MOP receptor [5] = target: T1, MOP receptor; experiment: BRET-based G protein; type: cell-based
hKOP receptor [6] = target: T3, hKOP receptor; experiment: BRET-based G protein; type: cell-based; settings: relative to EKC
hKOP receptor [7] = target: T3, hKOP receptor; type: binding

| Structure (SMILES) | Ki (MOP receptor [1]; Ki at the MOP receptor, reference ligand) [µM] | Ki (DOP receptor [2]; Ki at the DOP receptor, reference ligand) [µM] | Ki (MOP receptor [1]; Ki MOP, means ± S.E.M. (n=3)) [µM] | EC50 (hKOP receptor [3]) [µM] | EC50 (DOP receptor [4]) [mM] | Agonistic activity at the DOP receptor, in words (DOP receptor [4]; BRET) | Ki (DOP receptor [2]; Ki DOP, means ± S.E.M. (n=3)) [µM] | Agonistic activity at the MOP receptor, in words (MOP receptor [5]) | EC50 (DOP receptor [4]; read-out: Potency for G protein activation at the DOP receptor, BRET) [mM] | Agonistic activity (GαoB activation) at hKOP receptor, in words (hKOP receptor [6]) | Ki (hKOP receptor [7]) [µM] | Inhibition of 3H-diprenorphine binding (primary testing) (hKOP receptor [7]; 100 µM compound, 3H-diprenorphine 0.3 nM) |
| --- | --- | --- | --- | --- | --- | --- | --- | --- | --- | --- | --- | --- |
| CC[C@]12CCN(CC3CC3)[C@H](C(=O)c3ccc(O)cc31)[C@@H]2C [EKC, ethylketocyclazocine, reference compound] | 0.17 ± 0.1 | 0.25 ± 0.031 |  |  |  |  |  |  |  |  |  |  |
| O=C(CN1CCCC1C(=O)Nc1nccs1)Nc1cccc(F)c1 (centres unmarked) [MCKK-17R, 1-(2-(3-fluorophenylamino)-2-oxoethyl)-N-(thiazol-2-yl)pyrrolidine-2-carboxamide] |  |  | 510 | > 1000 | > 1 | most active enantiomer at the DOP receptor | 290 | Neither the racemic nor the MCKK-17 stereoisomers displayed significant activity |  |  |  |  |
| O=C(CN1CCCC1C(=O)Nc1nccs1)Nc1cccc(F)c1 (centres unmarked) [MCKK-17S, 1-(2-(3-fluorophenylamino)-2-oxoethyl)-N-(thiazol-2-yl)pyrrolidine-2-carboxamide] |  |  | > 10000 | 120 ± 47 |  | did not significantly activate the DOP receptor | > 10000 | Neither the racemic nor the MCKK-17 stereoisomers displayed significant activity | > 1 | full agonism relative to EKC | 120 |  |
| O=C(CN1CCCC1C(=O)Nc1nccs1)Nc1cccc(F)c1 (racemic) [MCKK-17, 1-(2-(3-fluorophenylamino)-2-oxoethyl)-N-(thiazol-2-yl)pyrrolidine-2-carboxamide] |  |  |  | 160 ± 38 | > 1 |  |  | Neither the racemic nor the MCKK-17 stereoisomers displayed significant activity |  |  |  | partially but significantly inhibited |
